Measurements published in ChEMBL document CHEMBL1146850, “Dithiocarbamic acid esters as anticancer agent. Part 1: 4-substituted-piperazine-1-carbodithioic acid 3-cyano-3,3-diphenyl-propyl esters” (Bioorg Med Chem Lett, 2006).

Experiments:
[1] = system: HL-60; assay: Antiproliferative activity against human HL60 cells at 33 uM by MTT assay; assay type: functional
Summary of the method: (§1)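 HL-60 cells kept in RPMI-1640 with 10% FBS, penicillin 100 U/mL and streptomycin at 37 °C under humidified CO2. Exponentially growing cells seeded at 1–2.5 × 10^4 cells/mL. Compound added after 24 h, with medium-only controls. Exposure 48 h, then viable cells read by MTT at 570 nm absorbance. Screened at four concentrations, with single-concentration data given at 33.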

[2] = system: Bel-7402; assay: Antiproliferative activity against human Bel7402 cells at 33 uM by SRB assay; assay type: functional
Summary of the method: (§2)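 Bel-7402 cells kept in RPMI-1640 with 10% FBS, penicillin 100 U/mL and streptomycin at 37 °C under humidified CO2. Exponentially growing cells seeded at 1–2.5 × 10^4 cells/mL. Compound added 24 h later, with medium only for controls. Incubation 48 h, then viable cells counted by SRB. Screened at four concentrations, with single-concentration data given at 33.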

[3] = system: HL-60; assay: Antiproliferative activity against human HL60 cells by MTT assay; assay type: functional, cell-based; summary of the method: as §1
[4] = system: Bel-7402; assay: Antiproliferative activity against human Bel7402 cells by SRB assay; assay type: functional, cell-based; summary of the method: as §2
[5] = system: CCRF S-180; assay: Antiproliferative activity against mouse S180 cells; assay type: functional
[6] = system: BGC-823; assay: Antiproliferative activity against human BGC823 cells implanted in nude mouse; assay type: functional
[7] = system: Rattus norvegicus; assay: Toxicity in rat at 10 g/kg after 10 days; conditions: in vivo, 10000 mg/kg, 240 h
[8] = system: Rattus norvegicus; assay: Toxicity in rat at 10 g/kg after 10 days assessed as change in body weight relative to control; conditions: in vivo, 10000 mg/kg, 240 h
[9] = system: H22; assay: Antiproliferative activity against mouse H22 cells; assay type: functional

SMILES | inhibition at 33 µM [1] | inhibition at 33 µM [2] | also measured
N#CC(CCSC(=S)N1CCN(S(=O)(=O)c2ccccc2)CC1)(c1ccccc1)c1ccccc1 | 0% | 0% | –
N#CC(CCSC(=S)N1CCN(c2ccc([N+](=O)[O-])cc2)CC1)(c1ccccc1)c1ccccc1 | 7.8% | 2.2% | –
COc1cccc(N2CCN(C(=S)SCCC(C#N)(c3ccccc3)c3ccccc3)CC2)c1 | 9.8% | 15.5% | –
CCOC(=O)N1CCN(C(=S)SCCC(C#N)(c2ccccc2)c2ccccc2)CC1 | 0% | 35% | –
CS(=O)(=O)N1CCN(C(=S)SCCC(C#N)(c2ccccc2)c2ccccc2)CC1 | 24.9% | 13.4% | –
N#CC(CCSC(=S)N1CCN(S(=O)(=O)c2ccc(F)cc2)CC1)(c1ccccc1)c1ccccc1 | 0% | 9.7% | –
N#CC(CCSC(=S)N1CCN(C(=O)CCCl)CC1)(c1ccccc1)c1ccccc1 | 43.3% | 22% | –
N#CC(CCSC(=S)N1CCN(CCCl)CC1)(c1ccccc1)c1ccccc1 | 53.6% | 28.7% | –
COc1ccc(S(=O)(=O)N2CCN(C(=S)SCCC(C#N)(c3ccccc3)c3ccccc3)CC2)cc1 | 1.5% | 5.4% | –
N#CC(CCSC(=S)N1CCN(Cc2ccccc2)CC1)(c1ccccc1)c1ccccc1 | 12.5% | 4.7% | –
N#CC(CCSC(=S)N1CCN(C(=O)CCBr)CC1)(c1ccccc1)c1ccccc1 | 82.2% | 23.4% | –
COc1ccccc1N1CCN(C(=S)SCCC(C#N)(c2ccccc2)c2ccccc2)CC1 | 4.8% | 0% | –
N#CC(CCSC(=S)N1CCN(c2ccccc2)CC1)(c1ccccc1)c1ccccc1 | 10.5% | 0% | –
N#CC(CCSC(=S)N1CCN(c2ccccc2F)CC1)(c1ccccc1)c1ccccc1 | 0% | 4.3% | –
CCCCCCN1CCN(C(=S)SCCC(C#N)(c2ccccc2)c2ccccc2)CC1 | 2.57% | 12.7% | –
N#CC(CCSC(=S)N1CCN(c2cccc(Cl)c2)CC1)(c1ccccc1)c1ccccc1 | 4.2% | 0% | –
N#CC(CCSC(=S)N1CCN(C(=O)c2ccco2)CC1)(c1ccccc1)c1ccccc1 | 30.4% | 17.7% | –
N#CC(CCSC(=S)N1CCN(S(=O)(=O)c2ccccc2[N+](=O)[O-])CC1)(c1ccccc1)c1ccccc1 | 0% | 0% | –
N#CC(CCSC(=S)N1CCN(S(=O)(=O)c2cccc(C(F)(F)F)c2)CC1)(c1ccccc1)c1ccccc1 | 0% | 0% | –
CN1CCN(C(=S)SCCC(C#N)(c2ccccc2)c2ccccc2)CC1 | 79% | 75.2% | IC50 [3]: 9.9 µM; IC50 [4]: 27.1 µM

SMILES | inhibition at 33 µM [1] | inhibition at 33 µM [2] | also measured
N#CC(CCSC(=S)N1CCNCC1)(c1ccccc1)c1ccccc1 | 98.7% | 95.5% | IC50 [3]: 5.3 µM; IC50 [4]: 11.5 µM
N#CC(CCSC(=S)N1CCN(c2ncccn2)CC1)(c1ccccc1)c1ccccc1 | 24.2% | 33.2% | –
N#CC(CCSC(=S)N1CCN(CCO)CC1)(c1ccccc1)c1ccccc1 | 92.5% | 57.7% | IC50 [3]: 24.5 µM; IC50 [4]: 11.7 µM
N#CC(CCSC(=S)N1CCN(S(=O)(=O)c2cccc([N+](=O)[O-])c2)CC1)(c1ccccc1)c1ccccc1 | 0% | 5.5% | –
N#CC(CCSC(=S)N1CCN(Cc2ccc3c(c2)OCO3)CC1)(c1ccccc1)c1ccccc1 | 0% | 16.6% | –
N#CC(CCSC(=S)N1CCN(C(c2ccccc2)c2ccc(Cl)cc2)CC1)(c1ccccc1)c1ccccc1 (centres undefined) | 2.7% | 18% | –
CCN1CCN(C(=S)SCCC(C#N)(c2ccccc2)c2ccccc2)CC1 | -7.81% | 4.97% | –
Cc1ccc(Cl)cc1N1CCN(C(=S)SCCC(C#N)(c2ccccc2)c2ccccc2)CC1 | 0% | 14.6% | –
CS(=O)(=O)OCCC(=O)N1CCN(C(=S)SCCC(C#N)(c2ccccc2)c2ccccc2)CC1 | 0% | 1.09% | –
N#CC(CCSC(=S)N1CCN(S(=O)(=O)c2c(Cl)cccc2Cl)CC1)(c1ccccc1)c1ccccc1 | 0% | 0% | –
COc1ccc(N2CCN(C(=S)SCCC(C#N)(c3ccccc3)c3ccccc3)CC2)cc1 | 8.5% | 14.9% | –
N#CC(CCSC(=S)N1CCN(c2ccccc2Cl)CC1)(c1ccccc1)c1ccccc1 | 0% | 0% | –
N#CC(CCSC(=S)N1CCN(c2ccc(Cl)c(Cl)c2)CC1)(c1ccccc1)c1ccccc1 | 0.7% | 23.3% | –
N#CC(CCSC(=S)N1CCN(S(=O)(=O)c2ccc([N+](=O)[O-])cc2)CC1)(c1ccccc1)c1ccccc1 | 0% | 0.2% | –
N#CC(CCSC(=S)N1CCN(c2ccc(F)cc2)CC1)(c1ccccc1)c1ccccc1 | 0% | 15.9% | –
N#CC(CCSC(=S)N1CCN(c2cccc(C(F)(F)F)c2)CC1)(c1ccccc1)c1ccccc1 | 8.5% | 26.3% | –
Cc1ccccc1N1CCN(C(=S)SCCC(C#N)(c2ccccc2)c2ccccc2)CC1 | 0% | 0% | –
N#CC(CCSC(=S)N1CCN(c2ccccn2)CC1)(c1ccccc1)c1ccccc1 | 31.8% | 22.6% | –
CCCCN1CCN(C(=S)SCCC(C#N)(c2ccccc2)c2ccccc2)CC1 | -13.5% | 11% | –
CN1CCN(C(=S)SCCC(C#N)(c2ccccc2)c2ccccc2)CC1.Cl | – | – | Activity [5]: 46.4%; Activity [6]: 18.1%; Activity [7]: Not Active; Activity [8]: Not Active; Activity [9]: 39.3%
